Calb biofilm kill – mixtures killing C. albicans biofilm. inhibition, % at 7.6 µM. C. albicans biofilm persisters + clotrimazole, fluorescence viability; primary screen in compound mixtures of four per well. 120,000 tested, 0.02% active. AID 1242;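 active means inhibition above 30.3% in the primary screen of four-compound pools, then above 30% when the compound was retested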;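 further: compounds exposed to preformed 24 h biofilms for 48 h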
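Incubation: 24 h biofilm formation, then 48 h compound exposure, 37 °C | Material: C. albicans biofilms | Buffer or medium: RPMI/MOPS medium, pH 7.0 | Measured by: 2-h Alamar Blue fluorescence, 535/590 nm excitation/emission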
Pf gametocyte – P. falciparum stage V gametocyte viability inhibition; P. falciparum stage V gametocytes, ATP luminescence, 24 h; inhibition, % at 10.9 µM; 150,000 tested, 0.065% active;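 active means inhibition above the mean plus 3 SD of compounds within the control limits, set per campaign, cut at about 38% in these data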
ROMK primary – human ROMK K+ channel modulation, primary screen; P48048; Tet-inducible ROMK, thallium flux fluorescence; actives lie on both sides; B-score at 10 µM; 130,000 tested, 2% active; AID 1918;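 active means signal ratio slope over the read window, or its plate-corrected B-score, at least 3 SD from the plate mean, either direction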;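 further: B-score of the F/F0 ratio slope over 7 to 12 s after thallium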
Target sequence (P48048 whole entry, looked up): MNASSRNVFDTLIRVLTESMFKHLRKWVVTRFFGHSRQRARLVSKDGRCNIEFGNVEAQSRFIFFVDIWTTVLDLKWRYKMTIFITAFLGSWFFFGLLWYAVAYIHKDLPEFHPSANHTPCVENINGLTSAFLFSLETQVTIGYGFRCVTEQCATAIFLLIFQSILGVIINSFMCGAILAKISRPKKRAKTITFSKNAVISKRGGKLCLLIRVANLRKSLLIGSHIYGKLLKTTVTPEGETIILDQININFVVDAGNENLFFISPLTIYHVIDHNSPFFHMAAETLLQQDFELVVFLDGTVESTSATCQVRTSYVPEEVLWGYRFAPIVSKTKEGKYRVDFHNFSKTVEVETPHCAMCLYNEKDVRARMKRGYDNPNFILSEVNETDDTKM
ROMK retest – human ROMK channel modulation, retest confirmation; AID 1917; ROMK thallium flux, fluorescence ratio; active compounds read low; normalized thallium flux (F/F0 slope) at 10 µM; shares compounds with ROMK primary; 3,000 tested, 54% active;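 active means Flux at 10 µM at least 3 SD below or above vehicle control mean in one or both replicates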
Large screens that a line does not name were inactive (follow-up assays come after a bar, where shown). Many of the other results were omitted from the sample, so hits are more common in it than they were.

CCOc1ccc(S(=O)(=O)Nc2ccc(C(=O)NN)cc2)cc1	none (no result: ROMK primary)
CC(=O)NCc1ccc(C(=O)CCl)cc1	ROMK primary -2 | ROMK retest 0.058
O=[N+]([O-])c1ccc(/C=C/c2ccc3ccccc3n2)cc1	none
c1ccc(-c2nnnn2-c2ccccc2)cc1	none (no result: Calb biofilm kill, ROMK primary)
Cc1ccc(/C=[N+](\[O-])c2ccc(N(C)C)cc2)c2nsnc12	none (no result: ROMK primary) | ROMK retest 0.047
CCOc1cc(N2CCOCC2)c(OCC)cc1NC(=O)c1cc(-c2ccco2)nc2ccccc12	none (no result: Calb biofilm kill, Pf gametocyte, ROMK primary) | ROMK retest 0.066
CCOC(=O)c1c2ccc(OCC(=O)NN)cc2n2ccccc12	ROMK primary -2.8 (no result: Pf gametocyte) | ROMK retest 0.055
COc1cc(S(=O)(=O)N2CCCCCC2)ccc1-n1cnnn1	none (no result: Calb biofilm kill)
Cc1ccc(N/C=C(\C#N)S(=O)(=O)c2ccccc2)cc1	ROMK primary 2.5 | ROMK retest inactive
O=C(CSc1ncnc2c1oc1ccccc12)NCc1ccco1	none (no result: Pf gametocyte, ROMK primary)
COc1ccc2oc(=O)c(-c3nnc(N)s3)cc2c1	none (no result: Pf gametocyte)
Cc1[nH][nH]c(=O)c1N=Nc1ccccc1C#N	none (no result: Pf gametocyte)
Cc1ccc(-n2ncc(C(=O)Nc3cc(Cl)ccc3C)c2C2CCNCC2)cc1C	ROMK primary -3.2 | ROMK retest 0.045
O=C1c2ccccc2C(Nc2ccc3c(c2)OCCO3)N1Cc1ccccc1 (centres undefined)	none (no result: Calb biofilm kill, Pf gametocyte, ROMK primary) | ROMK retest inactive
CCCN1CCN(CCCNC(=O)c2cc3c(=O)[nH]c4ccccc4c3s2)CC1	ROMK primary -3.8 (no result: Pf gametocyte) | ROMK retest 0.059
COc1cc(C(=O)Nc2cccc(-c3nnc(-c4ccco4)o3)c2)ccc1OC(C)=O	none
CCOC(=O)c1ccc[n+](C(C)C(=O)c2ccc(-c3ccccc3)cc2)c1 (centres undefined)	none (no result: Pf gametocyte)
COCCN(Cc1ccc(F)cc1)C(=O)c1cc2ccccc2oc1=O	none (no result: Calb biofilm kill, ROMK primary)
COc1ccccc1-c1oc2ccccc2c1C#CC(C)(C)O	none (no result: Calb biofilm kill, ROMK primary)
Cc1cc(NC(=O)CSc2nc3ccccc3c(=O)n2C2CCCC2)no1	ROMK primary 2.9 (no result: Calb biofilm kill) | ROMK retest inconclusive
O=S1OCCN1c1ccccc1 (centres undefined)	none (no result: Calb biofilm kill, ROMK primary)
COc1cc(-c2nc(CN3CCCCC3CCNC(C)=O)c(C)o2)ccc1F (centres undefined)	none (no result: ROMK primary)
CC(C)c1ccc(C(=O)N2CCN(c3cnn(C)c(=O)c3Cl)CC2)cc1	none
COc1ccc(OC)c(C2C(C(=O)c3ccccc3)=C(C)Nc3nc4ccccc4n32)c1 (centres undefined)	ROMK primary 2.5 (no result: Pf gametocyte) | ROMK retest 0.068
Cc1oc2c(c1C(=O)c1ccccc1)C(=O)C(=O)c1ccccc1-2	none (no result: Calb biofilm kill, ROMK primary) | ROMK retest inconclusive
CC(C(=O)c1ccc(-c2ccccc2)cc1)[n+]1cccc(NC(=O)c2ccccc2)c1 (centres undefined)	ROMK primary -4.9 | ROMK retest 0.057
CC1(C)CC(=O)C2=C(C1)Oc1nc3ccccc3cc1C2C(C#N)C#N (centres undefined)	ROMK primary -3.6 (no result: Calb biofilm kill) | ROMK retest 0.058
CCOc1ccc(N(CC(=O)N2CCN(c3ccccc3)CC2)S(=O)(=O)c2c(C)noc2C)cc1	none (no result: Calb biofilm kill, Pf gametocyte, ROMK primary) | ROMK retest inactive
COC(=O)CC1(C(=O)OC)Oc2ccccc2C(=O)N1c1ccc(F)cc1F (centres undefined)	none (no result: Calb biofilm kill, ROMK primary)
CCOc1cc(C)c(Cl)cc1S(=O)(=O)NC1CC(C)(C)NC(C)(C)C1	ROMK primary -3.7 | ROMK retest 0.064
COc1ccc(NC(=O)CCCC(=O)NCCc2ccc(OC)c(OC)c2)cc1	none (no result: Calb biofilm kill, ROMK primary)
N#C/C(=C\c1ccccc1[N+](=O)[O-])C(=O)NCc1ccccc1	none (no result: ROMK primary)
Cc1cccc(NC(=O)c2cnn(-c3ccc(F)cc3)c2C2CCNCC2)c1C	none (no result: Pf gametocyte)
CCOC(=O)c1ccccc1OC(=O)CS(=O)c1ccccc1[N+](=O)[O-] (centres undefined)	none (no result: Pf gametocyte)
CCNC(=O)Cc1c(OC)ccc2cc(Br)ccc12	none
CC(C)n1cnc2c(N(C)c3ccccc3)nc(N(CCN(C)C)Cc3ccccc3)nc21	none (no result: ROMK primary) | ROMK retest 0.052
NC(=O)N/N=C/c1ccccc1OC(=O)c1ccccc1Br	ROMK primary -3.2 (no result: Pf gametocyte) | ROMK retest 0.052
Cc1ccc(C(=O)NCC#N)cc1	none
CC1(NC(=O)c2ccccc2)CCN(CCCc2ccccc2)C1=O (centres undefined)	none (no result: Calb biofilm kill, ROMK primary)
Cc1ccc(C(=O)NCc2ccccc2)cc1Br	none (no result: Pf gametocyte)
CCc1cc2cc3c(cc2nc1SCC(=O)Nc1cc(C)on1)OCO3	none (no result: Calb biofilm kill, Pf gametocyte, ROMK primary) | ROMK retest inactive
O=c1[nH]c(=O)n(Cc2ccco2)c2c1C(C(F)(F)F)(C(F)(F)F)N=C(CCC1CCCCC1)N2	none (no result: Calb biofilm kill, ROMK primary)
Cc1ccc(C(=O)Nc2ccccc2C(=O)NCc2ccco2)cc1S(=O)(=O)N1CCCCC1	none (no result: Calb biofilm kill, Pf gametocyte) | ROMK retest inactive
CC1(C)CC(=O)C(C2C3=C(CC(C)(C)CC3=O)Oc3ccccc32)C(=O)C1 (centres undefined)	none
COCCNC(=S)Nc1ccc2[nH]c(=O)[nH]c2c1	ROMK primary 1.8 | ROMK retest inactive
Cc1ccc(C(=O)COC(=O)CCc2ccc(S(=O)(=O)N3CCCCC3)cc2)cc1	none (no result: Pf gametocyte, ROMK primary)
O=C(O)c1ccc(NC2=C/C(=N/S(=O)(=O)c3ccccc3)c3ccccc3C2=O)cc1	ROMK primary -3.4 | ROMK retest 0.052
O=C(Nc1ccc2c(c1)CCC2)c1cc(S(=O)(=O)N2CCN(c3ccccc3)CC2)ccc1Cl	none (no result: Calb biofilm kill, Pf gametocyte)
COc1ccc([C@@H]2CC=C(C(=O)O)[C@H](c3ccc(Cl)cc3)N2S(=O)(=O)c2ccccc2C)cc1	none (no result: Calb biofilm kill, ROMK primary)
Cc1ccc(OCC(O)CN2CCOCC2)cc1C (centres undefined)	none (no result: Calb biofilm kill, ROMK primary)
CC1=C(C(=O)OCC2CCCO2)C(c2coc3ccc(Cl)cc3c2=O)C2=C(CCCC2=O)N1 (centres undefined)	ROMK primary -2.7 | ROMK retest inactive
CCOC(=O)c1cc(CC)sc1/N=C/C1=C(O)CCCC1=O	none
COC(=O)c1ccc(NC(=O)c2cc[n+](Cc3ccccc3)cc2)cc1	none (no result: Calb biofilm kill, ROMK primary)
O=C(O)CCCCCCCCCCP(=O)(c1ccccc1)c1ccccc1	none
Cc1cc(N)n(-c2ncnc3scc(-c4ccccc4)c23)n1	ROMK primary 1.6 (no result: Calb biofilm kill) | ROMK retest inactive
CCOC(=O)c1c(-c2ccccc2)oc2ccc(OCC(=O)O)cc12	none (no result: ROMK primary)
CNS(=O)(=O)c1ccc(C)c(S(=O)(=O)NC)c1	none (no result: Pf gametocyte)
OC1(c2ccc(Cl)c(Cl)c2)C[n+]2ccccc2N1Cc1ccccc1 (centres undefined)	ROMK primary -4 | ROMK retest 0.058
CN(C)C(=O)OCc1c(-c2ccccc2)ncc2ccccc12	none (no result: Calb biofilm kill, ROMK primary)
Cc1cc(C)n(C(=O)COc2ccccc2[N+](=O)[O-])n1	none (no result: ROMK primary)
Cc1cc(C)nc(Oc2ccc(Br)cc2)n1	none (no result: ROMK primary)
CC1CC1C(=O)Nc1cc(S(=O)(=O)N2CCOCC2)ccc1N1CCCC1 (centres undefined)	none
O=C(Nc1ccc(Cl)cc1Cl)c1ccc(Br)o1	none (no result: Calb biofilm kill, ROMK primary)
CC(NC(=O)CSCc1ccccc1Br)c1ccccc1 (centres undefined)	none (no result: Pf gametocyte, ROMK primary)
NC(=O)CC(NC(=O)c1cccc(Br)c1)c1ccc(NC2CCCCCCC2)c([N+](=O)[O-])c1 (centres undefined)	none (no result: Calb biofilm kill, ROMK primary)
S=C(NCCc1ccccc1)N1CCCC1	none (no result: Calb biofilm kill, ROMK primary)
CCC(CC)c1nnc(NC(=O)[C@@H](NC(=O)c2cccc(C)c2)C(C)C)s1	none (no result: ROMK primary)
CC1=C(C(=O)OCC2CCCO2)C(c2coc3ccc(C)cc3c2=O)C2=C(CCCC2=O)N1 (centres undefined)	none
Cc1c(/C=C2\NC(=O)NC2=O)c2ccccc2n1C	none (no result: Calb biofilm kill, ROMK primary)
Cc1ccc(Cl)c2c1=NC(=O)C=2c1[nH]c(=S)[nH]c1O	ROMK primary -2.4 | ROMK retest 0.054
O=c1[nH]c(Nc2ccccc2)cc2ccccc12	ROMK primary -3.3 (no result: Calb biofilm kill) | ROMK retest 0.064
